Measurements from paper PMC9075125 (RSC Advances, 2019).

Key:
Assay in all cases: Cell proliferation assay
Format in all cases: cell-based
[1] = test system: human breast cancer cell line MCF-7; conditions: MCF7, 48 h, read-out: IC50, antiproliferation, Human breast cancer (MCF-7)
Outline: (§1)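 Log-phase adherent cells were seeded at 5 × 10^4 cells per mL and allowed 24 h before test compound was added at a range of concentrations for 48 h. MTT (5 mg mL−1 stock) was added for a further 4 h. Medium was removed, formazan dissolved in DMSO, and the plate read on a microplate reader. IC50 was calculated from dose–response curves of three independent assays.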

[2] = test system: non-small cell lung cancer cell line NCI-H460; conditions: Homo sapiens, NCI-H460, 48 h, read-out: IC50, antiproliferation, Non-small cell lung cancer (H460)
Outline: as §1

[3] = test system: human colon cancer cell line HT-29; conditions: HT-29, 48 h, read-out: IC50, antiproliferation, Human colon cancer (HT-29)
Outline: as §1

CC[C@@]1(O)C(=O)OCc2c1cc1n(c2=O)Cc2cc3ccccc3nc2-1 [CPT, camptothecin]
IC50 [1]: 370 ± 50 nM | IC50 [2]: 40 ± 2 nM | IC50 [3]: 40 ± 20 nM
